Results from different studies.
Each line is one published result; the experiments were not run side by side.
FGFR1: Fibroblast growth factor receptor 1 (FGFR1, Homo sapiens, UniProt P11362)

Compound | target | test | setting | quantity | value
C#Cc1n[nH]c2c(-c3cn([C@@H](C)c4ccccn4)c(=O)[nH]c3=O)cc(F)cc12 | Fibroblast growth factor receptor 1 (FGFR1, Homo sapiens, UniProt P11362, V561M) | enzyme activity, inhibitor | 0.1 µM | inhibition | -4.4%
Cn1cncc1[C@](O)(COc1ccc(C#N)cc1-c1ccc(OC(F)(F)F)cc1)c1ccc(C#N)cc1 | FGFR1 | cell-free assay, competition with immobilised ligand | 1 µM | remaining binding | 62%
CC(C)(C)c1cc(C=C(C#N)C#N)cc(Br)c1O | FGFR1 | enzyme activity, inhibitor | 0.5 µM | remaining activity | 95.9%
C#Cc1n[nH]c2c(-c3cn([C@@H](C)c4ccccc4)c(=O)[nH]c3=O)cc(F)cc12 | FGFR1 | enzyme activity, inhibitor | 0.1 µM | inhibition | 2.9%
COc1ncccc1-c1cnn2ccc(N3CCN(C(=O)OC(C)C)CC3)nc12 | FGFR1 | binding, competition with immobilised ligand | 1 µM | remaining binding | 88%
Cn1cc(-c2cc(F)cc(N3CCn4c(cc5c4CCCC5)C3=O)c2CO)cc(Nc2ccc(N3CCN(C4COC4)CC3)cn2)c1=O | FGFR1 | enzyme activity, inhibitor | 0.1 µM | inhibition | 9%
COCc1c(-c2cc3cc(C)cc(OC)c3s2)c2c(N)ncnn2c1CN1CCNC(=O)C1 | FGFR1 | cell-free assay, competition with immobilised ligand | 1 µM | inhibition | 98%
N#CC1(c2ccccn2)CCN(Cc2cc(C(=O)O)c(=O)n3ccccc23)CC1 | FGFR1 | cell-free assay, competition with immobilised ligand | 1 µM | remaining binding | 98%
Nc1ncc(-c2nc(N3CCOCC3)nc(N3CCOCC3)n2)c(C(F)F)n1 | FGFR1 | cell-free assay, competition with immobilised ligand | 10 µM | remaining binding | 94%
Cc1nn(C)cc1-c1nc2c(N3CCN(Cc4ccc(Cl)cc4)CC3)c(Cl)cnc2[nH]1 | FGFR1 | binding, competition with immobilised ligand | 1 µM | remaining binding | 62%
O=c1[nH]c2ccccc2n1C1CCN(Cc2ccc(-c3[nH]c4cc5ncnc5cc4nc3-c3ccccc3)cc2)CC1 | FGFR1 | cell-free assay | 0.5 µM | remaining signal | 102%
Cn1cc(-c2cccc(N3CCc4c(sc5c4CC(C)(C)C5)C3=O)c2CO)cc(Nc2ccncn2)c1=O | FGFR1 | enzyme activity, inhibitor | 1 µM | inhibition | 9%
COc1cc(Nc2ncc(F)c(Nc3ccc4c(n3)NC(=O)C(C)(C)O4)n2)cc(OC)c1OC | FGFR1 | binding, competition with immobilised ligand | 10 µM | inhibition | 100%
